Where “and” joins values, the source holds several entries; their conditions need not be identical. Equal entries are not always repeated. Calls of active or inactive are those of the source.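 How the source made its calls: active means fitted curve crosses 40% activation at or below the top valid dose tested for that sample; inconclusive means flat fit between 30 and 70% activation, or poor fit; inactive means the rest, including activity in the opposite direction.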
system: not listed separately; assay: activators of HIF1alpha nuclear translocation – imaging, U2OS, high content, dry powder, set 3, orthogonal assay for HIF pathway activator project, dose response (AID 493239); conditions: U2OS GFP-HIF1alpha nuclear intensity imaging; at 38 µM (top of the series)
Outline: (§1)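 Material: human osteosarcoma U2OS cells expressing GFP-HIF1alpha fusion; amount: 2,000 cells/well; compound: 8 concentrations, 3-fold steps; incubation: cells plated one day before dosing, compound exposure 24 h at 37 °C; measured by: 10X fluorescence microscopy, fixed cells, DAPI nuclear stain; control set: Desferrioxamine as positive control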

Row | Compound | activation
1 | Cc1ccc(CNC(=O)c2cc(-c3ccccc3)on2)cc1 | 0.663% (inactive)
2 | O=C(Nc1cnc2ccccc2c1)c1cc(-c2ccccc2)on1 | 8.34% (inactive)
3 | O=C(Nc1ncc(-c2ccccc2)o1)c1cc(-c2ccccc2)on1 | 4.26% (inactive)
4 | O=C(Nc1nc(-c2ccccc2)cs1)c1cc(-c2ccccc2)on1 | 0.096% (inactive)
5 | Cc1cccc(NC(=O)c2cc(-c3ccccc3)on2)n1 | 7.71% (inactive)
6 | O=C(c1cc(-c2ccccc2)on1)N1CCN(c2ccncc2)CC1 | 14% (inactive)
7 | O=C(c1cc(-c2ccccc2)on1)N1CCc2cccnc21 | 0.25% (inactive)
8 | O=C(c1cc(-c2ccccc2)on1)N1CCC(CO)CC1 | 8.11% (inactive)
9 | O=C(NCc1ccccc1)c1cc(-c2ccccc2)on1 | -3.06% (inactive)
10 | Cc1ccccc1CNC(=O)c1cc(-c2ccccc2)on1 | 6.92% (inactive)
11 | O=C(NCCN1CCOCC1)c1cc(-c2ccccc2)on1 | 248% (inactive)
12 | O=C(c1cc(-c2ccccc2)on1)N1CCC(N2CCCC2)CC1 | 5.78% (inactive)
13 | Cn1c(NC(=O)c2cc(-c3ccccc3)on2)nc2ccccc21 | -0.603% (inactive)
14 | CN1CCN(C(=O)c2cc(-c3ccccc3)on2)CC1 | -3.79% (inactive)
15 | Cc1cccc(CNC(=O)c2cc(-c3ccccc3)on2)c1 | 12.7% (inactive)
16 | O=C(Nc1ccc2ccccc2n1)c1cc(-c2ccccc2)on1 | 0.342% (inactive)
17 | O=C(Nc1nnc(-c2ccccc2)s1)c1cc(-c2ccccc2)on1 | -0.414% (inactive)
18 | O=C(c1cc(-c2ccccc2)on1)N1CCC(N2CCOCC2)CC1 | -3.94% (inactive)
19 | COc1ccccc1N1CCN(Cc2ccc(O)c3ncccc23)CC1 | 219% (inactive)
20 | Oc1ccc(CN2CCC(Cc3ccccc3)CC2)c2cccnc12 | 592% (inactive)
21 | O=C(NC1Cc2ccccc2C1)c1cc(-c2ccccc2)on1 | 7.61% (inactive)

system: U2OS GFP-HIF1alpha nuclear intensity imaging; assay: as above; conditions: not given
Outline: as §1

Row | Compound | AC40
22 | N#CC1(c2ccccc2)CCN(Cc2ccc(O)c3ncccc23)CC1 | > 38 µM (inactive)
23 | c1ccc(-c2nnc(-c3ccccn3)nc2N2CCN(c3ccncc3)CC2)cc1 | 5.44 µM
24 | CC(C)(C)OC(=O)N1CCN(Cc2ccc(O)c3ncccc23)CC1 | > 38 µM (inactive)
25 | CN(C)c1nc(-c2ccccn2)nnc1-c1ccccc1 | 11.6 µM
26 | c1ccc(-c2nnc(-c3ccccn3)nc2NCC2CCCCC2)cc1 | 1.13 µM
27 | c1ccc(-c2nnc(-c3ccccn3)nc2N2CCC(C3CCCCC3)C2)cc1 (configuration not stated) | 0.24 µM
28 | Cc1ccc(CNc2nc(-c3ccccn3)nnc2-c2ccccc2)cc1C | 0.779 µM
29 | Oc1ccc(CN2CCc3ccccc3C2)c2cccnc12 | 3.58 µM and 20.4 µM
30 | c1ccc(-c2nnc(-c3ccccn3)nc2NCC2CCOCC2)cc1 | 6.43 µM
31 | c1ccc(-c2nnc(-c3ccccn3)nc2N2CCC(c3ccccc3)C2)cc1 (configuration not stated) | 0.353 µM
32 | C[C@@H](Nc1nc(-c2ccccn2)nnc1-c1ccccc1)C1CCCCC1 | 0.515 µM
33 | O=C(NCCN1CCCCC1)c1cc(-c2ccccc2)on1 | > 38 µM (inactive)
34 | OCCCNc1nc(-c2ccccn2)nnc1-c1ccccc1 | 12.1 µM
35 | CC(Nc1nc(-c2ccccn2)nnc1-c1ccccc1)c1ccccc1 (configuration not stated) | 1.48 µM
36 | C[C@H](Nc1nc(-c2ccccn2)nnc1-c1ccccc1)C1CCCCC1 | 0.866 µM
37 | C=CCNc1nc(-c2ccccn2)nnc1-c1ccccc1 | 5.24 µM
38 | CC(C)(C)CCNc1nc(-c2ccccn2)nnc1-c1ccccc1 | 0.77 µM and 0.585 µM
39 | Cc1cccc(Nc2nc(-c3ccccn3)nnc2-c2ccccc2)n1 | 2.98 µM
40 | Cn1c(-c2ccccc2)cnc1NC(=O)c1cc(-c2ccccc2)on1 | > 38 µM (inactive)
41 | c1ccc(-c2nnc(-c3ccccn3)nc2NCCc2ccccn2)cc1 | 4.57 µM
42 | c1ccc(-c2nnc(-c3ccccn3)nc2N2CCC(N3CCOCC3)CC2)cc1 | 3.85 µM
43 | OCC1CCN(Cc2ccc(O)c3ncccc23)CC1 | 4.02 µM

Row | Compound | AC40
44 | CC(C)(C)CCNC(=O)c1cc(-c2ccccc2)on1 | 18 µM
45 | c1ccc(-c2nnc(-c3ccccn3)nc2Nc2cnc3ccccc3n2)cc1 | 3.16 µM
46 | Oc1ccc(CNC2CCc3ccccc32)c2cccnc12 (configuration not stated) | 10.3 µM
47 | O=C(NCCCO)c1cc(-c2ccccc2)on1 | 5.32 µM
48 | O=C(NC1CCc2ccccc2C1)c1cc(-c2ccccc2)on1 (configuration not stated) | > 38 µM (inactive)
49 | c1ccc(-c2nnc(-c3ccccn3)nc2NCCCN2CCOCC2)cc1 | 5.94 µM
50 | O=C(NCC1CCCCC1)c1cc(-c2ccccc2)on1 | > 38 µM (inactive)
51 | O=C(NCCCn1ccnc1)c1cc(-c2ccccc2)on1 | 5.74 µM
52 | CCCCNC(=O)c1cc(-c2ccccc2)on1 | 5.94 µM
53 | c1ccc(-c2nnc(-c3ccccn3)nc2Nc2nc3ccccc3s2)cc1 | 1.26 µM
54 | c1ccc(-c2csc(Nc3nc(-c4ccccn4)nnc3-c3ccccc3)n2)cc1 | 0.88 µM
55 | OCC1CCN(c2nc(-c3ccccn3)nnc2-c2ccccc2)CC1 | 13.6 µM
56 | c1ccc(-c2nnc(Nc3nc(-c4ccccn4)nnc3-c3ccccc3)s2)cc1 | 7.75 µM
57 | O=C(Nc1ncc2ccccc2n1)c1cc(-c2ccccc2)on1 | 32.3 µM
58 | c1ccc(-c2nnc(-c3ccccn3)nc2NCCN2CCOCC2)cc1 | 7.2 µM
59 | COc1ccc(CNc2nc(-c3ccccn3)nnc2-c2ccccc2)cc1 | 1.15 µM
60 | c1ccc(-c2ccc(CNc3nc(-c4ccccn4)nnc3-c3ccccc3)cc2)cc1 | 0.487 µM
61 | CN(C)CCNC(=O)c1cc(-c2ccccc2)on1 | > 38 µM (inactive)
62 | Cc1ccc(CNc2nc(-c3ccccn3)nnc2-c2ccccc2)cc1 | 1.24 µM
63 | O=C(Nc1nc2ccccc2s1)c1cc(-c2ccccc2)on1 | 20.1 µM
64 | O=C(NCCCCO)c1cc(-c2ccccc2)on1 | 2.08 µM
65 | c1ccc(CCNc2nc(-c3ccccn3)nnc2-c2ccccc2)cc1 | 5.72 µM

Row | Compound | AC40
66 | c1ccc(-c2nnc(-c3ccccn3)nc2NCc2ccccn2)cc1 | 6.35 µM
67 | c1ccc(-c2cnc(Nc3nc(-c4ccccn4)nnc3-c3ccccc3)s2)cc1 | 9.91 µM
68 | Cc1ccccc1CNc1nc(-c2ccccn2)nnc1-c1ccccc1 | 1.14 µM
69 | O=C(NCC1CC1)c1cc(-c2ccccc2)on1 | 7.97 µM
70 | Oc1ccc(CNC2Cc3ccccc3C2)c2cccnc12 | 4.22 µM
71 | C[C@@H](Nc1nc(-c2ccccn2)nnc1-c1ccccc1)c1ccccc1 | 1.87 µM
72 | CN1CCN(c2nc(-c3ccccn3)nnc2-c2ccccc2)CC1 | 8.8 µM
73 | Cn1c(-c2ccccc2)cnc1Nc1nc(-c2ccccn2)nnc1-c1ccccc1 | 8.34 µM
74 | Cc1ccc(NC(=O)c2cc(-c3ccccc3)on2)cn1 | > 38 µM (inactive)
75 | c1ccc(-c2cccc(CNc3nc(-c4ccccn4)nnc3-c3ccccc3)c2)cc1 | 0.407 µM
76 | CC1CN(Cc2ccc(O)c3ncccc23)CC(C)O1 (configuration not stated) | 18.6 µM
77 | COc1cccc(CNc2nc(-c3ccccn3)nnc2-c2ccccc2)c1 | 1.08 µM
78 | O=C(Nc1cn2ccccc2n1)c1cc(-c2ccccc2)on1 | 3.04 µM
79 | Clc1cccc(CNc2nc(-c3ccccn3)nnc2-c2ccccc2)c1 | 0.651 µM
80 | O=C(NCCCN1CCOCC1)c1cc(-c2ccccc2)on1 | 14.8 µM
81 | Cc1cccc(CNc2nc(-c3ccccn3)nnc2-c2ccccc2)c1 | 1.83 µM
82 | Cc1ccc(Nc2nc(-c3ccccn3)nnc2-c2ccccc2)cn1 | 9.48 µM
83 | c1ccc(CNc2nc(-c3ccccn3)nnc2-c2ccccc2)cc1 | 2.07 µM
84 | c1ccc(-c2nnc(-c3ccccn3)nc2NCC2CC2)cc1 | 3.09 µM
85 | CC(C)(C)c1ccc(CNc2nc(-c3ccccn3)nnc2-c2ccccc2)cc1 | 0.169 µM
86 | c1ccc(-c2nnc(-c3ccccn3)nc2NCc2cccnc2)cc1 | 3.21 µM
87 | Oc1ccc(CN2CCC3CCCCC3C2)c2cccnc12 (configuration not stated) | 5.44 µM

— PubChem BioAssay AID493239 (Broad Institute, 2011)
